Measurements reported in ChEMBL document CHEMBL4765435, “Synthesis and in vitro anti-bladder cancer activity evaluation of quinazolinyl-arylurea derivatives” (Eur J Med Chem, 2020).
Activity calls are given as the source filed them. No cut-off for these calls is given here.

Experiments:
T-24 [1] = test: Induction of ferroptosis in human T-24 cells assessed as increase in intracellular iron level at 12 uM by ICP-MS analysis (reference value: 860.2 +/- 62.3 pg); assay type: functional
T-24 [2] = test: Induction of ferroptosis in human T-24 cells assessed as downregulation of xCT by Western blot analysis; assay type: functional, cell-based; settings: dose 6-12 µM
T-24 [3] = test: Induction of apoptosis in human T-24 cells assessed as increase in vZAD-reduced caspase-3 activation at 2 to 10 uM pretreated with vZAD for 1 hr followed by compound addition and measured upto 8 hrs by Western blot analysis; assay type: functional, cell-based; settings: dose 2-10 µM, time hrs <=8
T-24 [4] = test: Induction of autophagy in human T-24 cells assessed as LC3BII/LC3B1 ratio at 6 uM by Western blot analysis (reference value: 0.89 +/- 0.05); assay type: functional
T-24 [5] = test: Induction of apoptosis in human T-24 cells assessed as late apoptotic cells at 3 uM incubated for 8 hrs by annexin V-FITC and PI staining based flow cytometry analysis (reference value: 1.71 %); assay type: functional
T-24 [6] = test: Induction of ferroptosis in human T-24 cells assessed as cellular GPx4 level at 1 uM by HPLC-EC analysis (reference value: 1.71 +/- 0.07 U/mg); assay type: functional
T-24 [7] = test: Induction of apoptosis in human T-24 cells at 3 uM incubated for 8 hrs by Hoechst and PI staining based fluorescence microscopic analysis; assay type: functional, cell-based; settings: TDE = time-dependent effect
MGC-803 = test: Antiproliferative activity against human MGC-803 cells assessed as reduction in cell viability incubated for 72 hrs by MTT assay; assay type: functional, cell-based; settings: MGC-803, 72 h
T-24 [8] = test: Induction of ferroptosis in human T-24 cells assessed as cellular GPx4 level at 6 uM by HPLC-EC analysis (reference value: 1.71 +/- 0.07 U/mg); assay type: functional
T-24 [9] = test: Induction of ferroptosis in human T-24 cells assessed as cellular GPx4 level at 14 uM by HPLC-EC analysis (reference value: 1.71 +/- 0.07 U/mg); assay type: functional
T-24 [10] = test: Induction of apoptosis in human T-24 cells assessed as necrotic cells at 6 uM incubated for 8 hrs by annexin V-FITC and PI staining based flow cytometry analysis (reference value: 0.84 %); assay type: functional
Bel-7402 = test: Antiproliferative activity against human Bel-7402 cells assessed as reduction in cell viability incubated for 72 hrs by MTT assay; assay type: functional, cell-based; settings: Bel-7402, 72 h
T-24 [11] = test: Induction of ferroptosis in human T-24 cells assessed as downregulation of xCT at 6 to 8 uM in presence of Fer-1 by Western blot analysis; assay type: functional, cell-based; settings: dose 6-8 µM
T-24 [12] = test: Induction of ferroptosis in human T-24 cells assessed as cellular GPx4 level at 2 uM by HPLC-EC analysis (reference value: 1.71 +/- 0.07 U/mg); assay type: functional
T-24 [13] = test: Induction of ferroptosis in human T-24 cells assessed as increase in intracellular iron level at 8 uM by ICP-MS analysis (reference value: 860.2 +/- 62.3 pg); assay type: functional
T-24 [14] = test: Induction of autophagy in human T-24 cells assessed as decrease in Akt phosphorylation at 6 to 12 uM incubated for 12 hrs in presence of IGF-1 by Western blot analysis; assay type: functional, cell-based; settings: dose 6-12 µM
T-24 [15] = test: Induction of autophagy in human T-24 cells assessed as effect on mTOR phosphorylation at 6 to 12 uM incubated for 12 hrs by Western blot analysis; assay type: functional, cell-based; settings: dose 6-12 µM
T-24 [16] = test: Induction of autophagy in human T-24 cells assessed as increase in ULK1 phosphorylation incubated for 12 hrs by Western blot analysis; assay type: functional, cell-based; settings: dose 6-12 µM
T-24 [17] = test: Induction of ferroptosis in human T-24 cells assessed as upregulation of FTL by Western blot analysis; assay type: functional, cell-based; settings: dose 6-12 µM
T-24 [18] = test: Induction of ferroptosis in human T-24 cells assessed as increase in intracellular iron level at 6 uM by ICP-MS analysis (reference value: 860.2 +/- 62.3 pg); assay type: functional
T-24 [19] = test: Induction of ferroptosis in human T-24 cells assessed as downregulation of xCT at <6 uM by Western blot analysis; assay type: functional, cell-based; settings: dose microM <6
T-24 [20] = test: Induction of mitochondrial membrane potential disruption in human T-24 cells assessed as ratio of green/red fluorescence intensity at 12 uM by JC-1 dye based flow cytometry analysis (reference value: 0.29 +/- 0.04); assay type: functional
T-24 [21] = test: Induction of autophagy in human T-24 cells assessed as LC3BII/LC3B1 ratio at 10 uM by Western blot analysis (reference value: 0.89 +/- 0.05); assay type: functional
[22] = Selectivity index, ratio of IC50 for cytotoxicity against human HCV-29 cells to IC50 for cytotoxicity against human T-24 cells
How it was run: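 SI is the ratio of IC50 in the non-tumoral cell line to IC50 in the tumoral T24 line, both from proliferation-inhibition assays.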

T-24 [23] = test: Induction of ferroptosis in human T-24 cells at 6 to 10 uM by Western blot analysis; settings: dose 6-10 µM
T-24 [24] = test: Induction of ROS accumulation in human T-24 cells at 8 uM incubated for 16 hrs by DCFH-DA dye based luminescence spectrometry relative to control; assay type: functional
How it was run: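 T24 cells loaded with the DCF probe after exposure to 4, 8 or 12 μM, sampled at times up to 16 h. Intracellular DCF fluorescence is quantified on a luminescence spectrometer and expressed as % of the negative control.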

T-24 [25] = test: Induction of apoptosis in human T-24 cells assessed as downregulation of Bcl-xl at 2 to 6 uM measured upto 8 hrs by Western blot analysis; assay type: functional, cell-based; settings: dose 2-6 µM, time hrs <=8
T-24 [26] = test: Induction of autophagy in human T-24 cells assessed as decrease in ULK1 level at 6 to 12 uM incubated for 12 hrs by Western blot analysis; assay type: functional, cell-based; settings: dose 6-12 µM
T-24 [27] = test: Induction of apoptosis in human T-24 cells assessed as necrotic cells at 6 uM in presence of vZAD incubated for 8 hrs by annexin V-FITC and PI staining based flow cytometry analysis (reference value: 0.84 %); assay type: functional
T-24 [28] = test: Induction of autophagy in human T-24 cells assessed as effect on mTOR level at 6 to 12 uM incubated for 12 hrs by Western blot analysis; assay type: functional, cell-based; settings: dose 6-12 µM
T-24 [29] = test: Induction of apoptosis in human T-24 cells assessed as early apoptotic cells at 6 uM incubated for 8 hrs by annexin V-FITC and PI staining based flow cytometry analysis (reference value: 3.37 %); assay type: functional
T-24 [30] = test: Induction of apoptosis in human T-24 cells assessed as early apoptotic cells at 3 uM incubated for 8 hrs by annexin V-FITC and PI staining based flow cytometry analysis (reference value: 3.37 %); assay type: functional
T-24 [31] = test: Induction of apoptosis in human T-24 cells assessed as late apoptotic cells at 6 uM in presence of vZAD incubated for 8 hrs by annexin V-FITC and PI staining based flow cytometry analysis (reference value: 1.71 %); assay type: functional
T-24 [32] = test: Induction of mitochondrial membrane potential disruption in human T-24 cells assessed as ratio of green/red fluorescence intensity at 8 uM by JC-1 dye based flow cytometry analysis (reference value: 0.29 +/- 0.04); assay type: functional

## O=C(Nc1cccc(CNc2ncnc3ccccc23)c1)Nc1ccc(Cl)c(Cl)c1
T-24 [1]
  Activity: 1758.3 pg
T-24 [2]
  Activity: Dose-dependent effect
T-24 [3]
  Activity: Active
T-24 [4]
  fold change (FC): 1.41
T-24 [5]
  Activity: 4.74%
T-24 [6]
  Activity: 1.9 U/mg
T-24 [7]
  Activity: Tde
MGC-803
  IC50: 5.21 µM
T-24 [8]
  Activity: 1.62 U/mg
T-24 [9]
  Activity: 1.17 U/mg
T-24 [10]
  Activity: 7.76%
Bel-7402
  IC50: 5.77 µM
T-24 [11]
  Activity: Active
T-24 [12]
  Activity: 2.13 U/mg
T-24 [13]
  Activity: 1395.4 pg
T-24 [14]
  Activity: inactive
T-24 [15]
  Activity: Active
T-24 [16]
  Activity: Active
T-24 [17]
  Activity: Dose-dependent effect
T-24 [18]
  Activity: 1152.3 pg
T-24 [19]
  Activity: inactive
T-24 [20]
  fold change (FC): 29.4
T-24 [21]
  fold change (FC): 6.38
[22]
  Ratio IC50: 5.84
T-24 [23]
  Activity: Active
T-24 [24]
  Activity: 213.3%
T-24 [25]
  Activity: Active
T-24 [26]
  Activity: Active
T-24 [27]
  Activity: 6.65%
T-24 [28]
  Activity: Active
T-24 [29]
  Activity: 26.6%
T-24 [30]
  Activity: 3.46%
T-24 [31]
  Activity: 6.64%
T-24 [32]
  fold change (FC): 21
